Only some compounds are listed: those with a hit (about 3.7% of all), similar ones and a draw of the others.
proCasp3 act = activators of human procaspase-3; actives 0.11% (n = 330,000); P42574; recombinant procaspase-3 D3A, Ac-DEVD-pNA absorbance 405 nm; activation, % at 8.5 µM; AID 463141;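 active = activation above the mean of all tested compounds plus 3 SD, cut at about 21% in these data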
Target sequence (P42574 whole entry D9A/D28A/D175A): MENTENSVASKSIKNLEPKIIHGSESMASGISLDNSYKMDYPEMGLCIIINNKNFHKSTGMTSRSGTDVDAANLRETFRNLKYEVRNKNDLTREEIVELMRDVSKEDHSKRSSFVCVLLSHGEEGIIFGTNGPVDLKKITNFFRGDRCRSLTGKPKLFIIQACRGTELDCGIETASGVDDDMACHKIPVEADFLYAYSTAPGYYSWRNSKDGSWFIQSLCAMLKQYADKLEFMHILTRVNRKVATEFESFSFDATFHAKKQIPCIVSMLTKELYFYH
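Technique: 405 nm absorbance of p-nitroaniline, reads at 0 and 120 min; Test system: Procaspase-3 D3A mutant; Incubation: 1 h enzyme-compound preincubation, then 2 h substrate reaction, 25 °C; Repeats: singlicate, each compound tested once; Benchmarks: low control DMSO wells, high control DMSO plus 5 µM PC-3 D3A.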
procasp7 counter = counter-screen: procaspase-7 (human) activation | actives 0.093% (n = 330,000) | activation, % at 8.5 µM | recombinant procaspase-7, Ac-DEVD-pNA absorbance 405 nm; D23A/D198A/D206A triple mutant, cannot self-cleave; scale: DMSO 0, 5 µM enzyme 100;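 active = percent activation above the screen-wide mean plus 3 SD, cut at about 25% in these data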
Target sequence (P55210 whole entry D23A/D198A/D206A): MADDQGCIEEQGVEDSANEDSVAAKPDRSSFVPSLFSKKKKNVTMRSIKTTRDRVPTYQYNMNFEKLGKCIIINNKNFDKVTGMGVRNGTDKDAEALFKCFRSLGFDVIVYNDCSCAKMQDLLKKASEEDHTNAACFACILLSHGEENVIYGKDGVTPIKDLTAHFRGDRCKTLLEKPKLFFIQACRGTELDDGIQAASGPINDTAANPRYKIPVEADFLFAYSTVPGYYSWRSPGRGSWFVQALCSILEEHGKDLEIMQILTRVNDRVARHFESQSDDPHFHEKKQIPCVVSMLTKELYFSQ
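Assay system: Uncleavable procaspase-7 mutant enzyme; Input: 2 µM procaspase-7 mutant as dispensed; Also added: DEVD-pNA substrate; Medium: Zinc-free HEPES pH 7.4 with 300 mM NaCl, 0.01% Triton X-100; Timing: 1 h compound preincubation, 2 h substrate cleavage, 25 °C; Measured by: Epi-absorbance of released pNA at 405 nm, two timepoints.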
aDG glyco up = increases alpha dystroglycan glycosylation; Pro5-aDG cells, alpha-DG glycosylation AlphaScreen (IIH6); 0% Pro5, 100% B10-LARGE cell signal; activation, % at 10 µM; actives 0.22% (n = 360,000); AID 624168;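 active = activation of at least 8% versus controls, or a plate z-score of at least 8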;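 note: Pro5 are CHO cells carrying HIG-tagged alpha-DG that lacks glycosylation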
MPTP inh = blocks calcium-induced mitochondrial swelling. inhibition, % at 10 µM. actives 1.4% (n = 360,000). isolated mouse mitochondria, Ca2+ swelling absorbance, 30 min;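 active = inhibition of 50% or more, scaled per plate between neutral and stimulator controls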
NR3A LBD binder = modulators (binders) of human NR3A ligand-binding domain; Tm shift relative to glycine control, % at 25 µM; NR3A LBD differential scanning fluorimetry, Tm shift; 0% = protein alone, 100% = glycine-bound protein; actives 2.5% (n = 340,000); AID 1259313;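 active = melting temperature shift of at least 10% of the positive control shift, at one fixed dose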
Of the large screens only hits and unclear results are named; the others gave an inactive call.

O=C(Nc1cc([N+](=O)[O-])ccc1O)c1cccc(C(=O)Nc2cc([N+](=O)[O-])ccc2O)c1	NR3A LBD binder 25
Cc1cc2ncn(-c3ncccc3[N+](=O)[O-])c2cc1C	none
COc1ccc(OC)c2c(=O)cc(C(=O)O)[nH]c12	none
OCCNc1nc(Nc2ccccc2O)nc(N2CCCC2)n1	none
Cc1ccc(NC(=O)CNC(=O)Cc2cccc3ccccc23)c(O)c1	none
Cc1ccc(S(=O)(=O)N2[C@@H](c3ccc(F)cc3)C(C(=O)O)=CC[C@H]2c2cccs2)cc1	none
COc1c2occc2c(OC)c2c(=O)cc(C(F)(F)F)oc12	NR3A LBD binder 15.8
CN1C(=O)/C(=C\c2ccccc2OCc2ccccc2)SC1=S	none
COc1c(Cl)cc(Cl)cc1/C=C/C(=O)c1ccc(NC(=O)c2cccs2)cc1	NR3A LBD binder 30
Cc1occc1C(=O)N/N=C/C1=C(N2CCOCC2)C(=C/c2ccc(Cl)cc2Cl)/CC1	none (no result: proCasp3 act, procasp7 counter)
CCN(C(=O)COC(=O)c1ccc[nH]c1=O)c1cccc2ccccc12	none
CC(=O)Nc1cccc(NC(=O)c2cc(Cl)ccc2Cl)c1	none
FC(F)(F)c1cccc(NC(=S)N2CCN(c3cccc(C(F)(F)F)c3)CC2)c1	none
CC(=O)NC/C(C)=N\Nc1ccc([N+](=O)[O-])cc1	none
CCn1c(O)c(/C=C2\C=NN=C2c2ccc(C)cc2)sc1=S	NR3A LBD binder 12
CCc1ccccc1N(CC(=O)Nc1cccnc1)S(=O)(=O)c1ccccc1	NR3A LBD binder 12
Oc1ccc(/C=N/Nc2ccnc3cc(Cl)ccc23)c(O)c1O	NR3A LBD binder 18
O=C(C(=O)c1cccnc1)c1cccnc1	none
O=C(COc1ccc(-c2nnco2)cc1)Nc1c(F)cccc1F	NR3A LBD binder 14
O=c1ccncn1C1OC(CO)C(O)C1O (configuration not stated)	none (no result: proCasp3 act, procasp7 counter)
CC(=O)Nc1ccc(C(=O)N/N=C/c2ccc(F)cc2)cc1	none
O=C(CC1NCCN(Cc2ccccc2)C1=O)Nc1ccc(Cl)cc1 (configuration not stated)	none
COc1cccc(OCc2cc(C(=O)NCc3ccccn3)no2)c1	none
COc1ccc([C@H]2[C@H](C(=O)OC(C)(C)C)N3N=Cc4ccccc4C3C23C(=O)c2ccccc2C3=O)cc1OC (some centres not stated)	aDG glyco up 9.9
COc1ccc(CN(C)CC(O)COC(c2ccc(OC)cc2)c2ccc(OC)cc2)cc1 (configuration not stated)	none
COc1ccccc1/C=C/C(=O)OCC(=O)c1c[nH]c2ccccc12	NR3A LBD binder 11
Cc1ccc(C)c(-c2cc(C(=O)Nc3nccs3)c3ccccc3n2)c1	none
O=C(Nc1ccc(OCC(F)(F)C(F)F)c(C(F)(F)F)c1)c1ccccc1	NR3A LBD binder 27
O=C(COc1ccc(-c2ccccc2)cc1)N/N=C/c1cc(O)ccc1Br	NR3A LBD binder 20
N/C(=N\S(=O)(=O)c1cc(C(F)(F)F)cc(C(F)(F)F)c1)c1ccncc1	NR3A LBD binder 14.5
O=C(Nc1ccc(F)cc1)c1cccc(N2C(=O)C3C4C=CC(C4)C3C2=O)c1 (configuration not stated)	NR3A LBD binder 18
CC(C)OP(=O)(OC(C)C)C(Nc1ccccc1)c1cccnc1 (configuration not stated)	none
Cn1cccc1-c1cc(C(=O)N/N=C/c2ccc([N+](=O)[O-])cc2)[nH]n1	NR3A LBD binder 28
CN(C)c1ccc(/C=N/OC(=O)Nc2ccccc2Cl)cc1	none
C=CCn1c(C)cc(C(=O)COc2nncc3ccccc23)c1C	NR3A LBD binder 15.8
CCOc1ccc(NC(=S)Nc2cccnc2)cc1	none
COc1ccc(Cc2nc3ccc(C(=O)NCc4cc(C)no4)cc3o2)cc1OC	none
Cc1cccc(C(=O)Nc2nnc(SCC(=O)Nc3ccc4c(c3)oc3ccccc34)s2)c1	NR3A LBD binder 75.7
O=C(N/N=C/c1ccc(-c2cccc([N+](=O)[O-])c2)o1)c1cccs1	NR3A LBD binder 14.1
N#CC(CCc1ccccc1[N+](=O)[O-])(CCc1ccccc1[N+](=O)[O-])C(N)=O	none (no result: proCasp3 act, procasp7 counter)
Cc1ccc(S(=O)(=O)Nc2ccc(-c3nnc(SCc4ccccc4Cl)o3)cc2)cc1	NR3A LBD binder 26.4
Cc1ccc2[nH]c(=O)c(NC(N)=S)nc2c1	NR3A LBD binder 11
CC(C)(O)C#Cc1ccc(CNC[C@H]2O[C@@H](n3cnc4c(N)ncnc43)[C@H](O)[C@@H]2O)s1	NR3A LBD binder 13
COc1c(CC=C(C)C)cc(C2CC(=O)c3c(O)cc(O)cc3O2)c(CC=C(C)C)c1O (configuration not stated)	NR3A LBD binder 22 (no result: aDG glyco up, MPTP inh)
O=C(N/N=C/c1ccc(OC(F)F)cc1)c1ccc(CSc2nc3ccccc3[nH]2)cc1	NR3A LBD binder 25.9
Nc1ccc2nc(-c3ccc(-c4nc5ccc(N)cc5[nH]4)cc3)[nH]c2c1	NR3A LBD binder 18 (no result: aDG glyco up, MPTP inh)
Cn1c(=N)n(CC(=O)c2ccc(Br)s2)c2ccccc21	aDG glyco up 13
OC(CNCCC1C=Nc2ccccc21)Cn1c2ccc(Cl)cc2c2cc(Cl)ccc21 (configuration not stated)	NR3A LBD binder 27
O=[N+]([O-])c1cccc(C2CC(c3ccccc3)=NN2c2ccccc2)c1 (configuration not stated)	none
CC(=O)Nc1ccc(NC(=O)c2ccc(NS(=O)(=O)c3cc(C(C)(C)C)cc(C)c3C)cc2)cc1	NR3A LBD binder 26.1
Cc1nn(Cc2ccccc2)c(C)c1CNC(=O)CN=C1NS(=O)(=O)c2ccccc21	none (no result: proCasp3 act, procasp7 counter)
Cc1ccc(OCCC(=O)Nc2ccc(F)c(F)c2)cc1	none
COc1cc(Cl)c(C)cc1NC(=O)CN(C)C1CCS(=O)(=O)C1 (configuration not stated)	none
Oc1ccc(/C=N/Nc2cccc(Cl)n2)c(O)c1	NR3A LBD binder 27
O=C(O)c1cccnc1	NR3A LBD binder 14
CC(C)CC1C(=O)N(Cc2cn(CC3CCCCC3)nn2)CCS(=O)(=O)N1Cc1ccc(-c2cccc(CO)c2)cc1 (configuration not stated)	none (no result: proCasp3 act, procasp7 counter, NR3A LBD binder)
COC(=O)CCCn1cc(CN2CC(N3CCCCC3)CS2(=O)=O)nn1 (configuration not stated)	none (no result: proCasp3 act, procasp7 counter, NR3A LBD binder)
CCN(CC(=O)N1CCC(C)CC1)S(=O)(=O)c1ccc(C)cc1	none
Cc1ccc(CNC(=O)/C(C#N)=C\c2ccc(N(C)C)cc2)cc1	proCasp3 act 21.8 (no result: aDG glyco up, MPTP inh, NR3A LBD binder)
CCc1nnc(NC(=O)CN2CCOCC2)s1	NR3A LBD binder 13.7
